In article PMC10527948 (European journal of pharmacology, 2023):

Legend:
[1] = target: T1, membrane-bound ecto-5`-nucleotidase/CD73 (Rattus norvegicus, UniProt P21588); experiment: Ecto-5`-nucleotidase/CD73 enzyme assay; format: biochemical; details: for IC50: Dixon linearization, control primary astrocytes, 1.0 mM AMP; for % inhibition at indicated concentration: value in brackets in the Ki column, concentration not given
T1 sequence (P21588 29-576): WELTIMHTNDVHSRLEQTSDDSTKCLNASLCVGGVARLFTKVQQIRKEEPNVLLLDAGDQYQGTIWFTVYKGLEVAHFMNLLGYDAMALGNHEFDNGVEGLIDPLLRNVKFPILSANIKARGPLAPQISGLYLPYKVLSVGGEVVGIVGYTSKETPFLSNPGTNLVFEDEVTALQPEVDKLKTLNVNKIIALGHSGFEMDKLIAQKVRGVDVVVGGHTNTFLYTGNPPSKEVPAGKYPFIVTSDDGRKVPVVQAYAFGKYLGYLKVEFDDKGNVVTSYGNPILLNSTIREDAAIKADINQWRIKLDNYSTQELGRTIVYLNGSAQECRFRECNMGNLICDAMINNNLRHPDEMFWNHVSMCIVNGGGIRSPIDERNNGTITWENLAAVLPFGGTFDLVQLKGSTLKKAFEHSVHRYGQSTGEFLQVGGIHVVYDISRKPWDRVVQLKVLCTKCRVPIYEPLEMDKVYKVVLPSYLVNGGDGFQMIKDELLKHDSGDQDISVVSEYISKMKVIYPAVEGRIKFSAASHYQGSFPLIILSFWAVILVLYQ
Procedure, shortened: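 Confluent primary cortical astrocytes from 1-day-old male Wistar rat pups, washed in phosphate-free HEPES/bicarbonate saline, pH 7.4. 15 min preincubation with inhibitor (in water, 1×10−9 to 1×10−3 M); 1.0 mM AMP solution added, 30 min at 37°C; stopped with cold perchloric acid. Pi by malachite green at 620 nm, normalised to BCA protein.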

primary astrocytes [2] = experiment: Cell proliferation by double Ki67/DAPI fluorescence staining; format: cell-based, rat; details: 24 hours
primary astrocytes [3] = experiment: Morphometric analysis of GFAP-immunostained astrocytes; format: cell-based, rat; details: 24 hours
Procedure, shortened: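 Astrocytes on PLL-coated coverslips treated with inhibitor for 24 h, then prefixed in 4% PFA and blocked in 5% BSA. Stained with rabbit anti-GFAP (1:500), Alexa-555 secondary, and DAPI. Confocal images analysed in ImageJ for cell area and shape descriptors. Mean ± SE from ≥ 22 cells in 3 random fields, ≥ 2 cultures.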

[4] = target: T2, CD73 in reactive astrocytes (Rattus norvegicus, UniProt P21588); experiment: CD73 enzyme assay in reactive astrocytes stimulated with TNFα or IL-1β; format: biochemical
T2 sequence (P21588 29-576): T1 sequence (P21588 29-576)
Procedure, shortened: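 Rat primary astrocytes exposed to TNF-α or IL-1β for 24 h, then assayed for AMP hydrolysis (Pi release by malachite green, per mg protein per min). Inhibitor tested at a single 50 μM concentration, or as a 1–250 μM series in cells given 0.1 μg/ml IL-1β. The series was fitted to a four-parameter sigmoid.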

primary astrocytes [5] = experiment: MTT assay of cell metabolic activity; format: cell-based, rat
primary astrocytes [6] = experiment: Scratch wound migration assay; format: cell-based, rat; details: 1–100 μM; 8 and 24 hours
C3 = experiment: qRT-PCR of inflammatory gene expression in cytokine-treated astrocytes; format: cell-based, rat; details: 100 ng/ml cytokine, 24 hours
Procedure, shortened: (§1)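 Confluent rat primary astrocytes in 6-well plates treated with 100 ng/ml TNF-α or IL-1β for 24 h. Total RNA extracted with TRIzol, purity checked by OD260/280, then reverse-transcribed. Gene-specific primers used with Gapdh as internal control; quantified by the 2−ΔCt method, n = 3 separate determinations.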

Lcn = experiment: as above; format: cell-based, rat; details: 100 ng/ml cytokine, 24 hours
Procedure, shortened: as §1

Nt5e = experiment: qRT-PCR of gene expression in cytokine-treated astrocytes; format: cell-based, rat; details: 100 ng/ml cytokine, 24 hours
Procedure, shortened: as §1

Molecule	IC50 [1] [µM]	% inhibition at indicated concentration [1] [%]	Area (μm^2) (primary astrocytes [3]; 100 μM)	Aspect ratio (primary astrocytes [3]; 100 μM)	Circularity (primary astrocytes [3]; 100 μM)	Roundness (primary astrocytes [3]; 100 μM)	Solidity (primary astrocytes [3]; 100 μM)	C3 mRNA abundance (fold-increase in respect to non-stimulated control) (C3) [fold-increase]	Lcn mRNA abundance (fold-increase in respect to non-stimulated control) (Lcn) [fold-increase]	other results
Nc1ncnc2c1ncn2[C@@H]1O[C@H](COP(=O)(O)CP(=O)(O)O)[C@@H](O)[C@H]1O [APCP, 5’-(α,β-methylene)diphosphate adenosine, reference compound]	2.63 ± 1.76	18.6	3181.9 ± 607.2 μm^2	2.2 ± 0.2	0.49 ± 0.03	0.54 ± 0.07	0.75 ± 0.04			Ki ([1]; Cheng-Prusoff equation, Km for rat CD73 53.0 ± 4.1 μM): 0.132 ± 0.089 µM; effect on proliferation rate (Ki67+/DAPI+) (primary astrocytes [2]; indicated concentrations): no apparent effect
Cn1c(=O)n([C@@H]2O[C@H](COP(=O)(O)CP(=O)(O)O)[C@@H](O)[C@H]2O)cc/c1=N\OCc1ccc(Cl)cc1 [MRS4598]	0.11 ± 0.08	53.4	1861.8 ± 137.5 ^* μm^2	2.7 ± 0.2	0.43 ± 0.03	0.42 ± 0.04	0.77 ± 0.02			inhibition of CD73 activity at 1×10^−3 M ([1]; 1×10^−3 M inhibitor): complete inhibition; effect on CD73 catalytic activity in reactive astrocytes ([4]; 50 μM, cells treated with TNFα or IL-1β for 24 hours): decreased the catalytic activity of CD73; IC50 ([4]; astrocytes stimulated with 0.1 μg/ml IL-1β, 1–250 μM): 5 ± 0.26 µM; effect on formazan formation (MTT) (primary astrocytes [5]; 1 μM, 24 hours): no effect; reduction of formazan formation (MTT) (primary astrocytes [5]; concentrations above 10 μM, 24 hours, no apparent concentration dependence): 40%; cytotoxic effects on primary astrocytes (primary astrocytes [5]; concentrations as low as 1 μM): negligible cytotoxic effects; effect on proliferation rate (Ki67+/DAPI+) (primary astrocytes [2]; 50 μM and 100 μM, vs control (~22%), p < 0.05): modest but significant decrease; Area (μm^2) (primary astrocytes [3]; 10 μM): 3619.4 ± 552.5 μm^2; Aspect ratio (primary astrocytes [3]; 10 μM): 2.3 ± 0.2; Circularity (primary astrocytes [3]; 10 μM): 0.55 ± 0.06; Roundness (primary astrocytes [3]; 10 μM): 0.47 ± 0.04; Solidity (primary astrocytes [3]; 10 μM): 0.84 ± 0.04; effect on astrocyte migration velocity (wound closure) (primary astrocytes [6]): did not affect migration velocity of astrocytes, except at the highest tested concentration of 100 μM
IL-1β: proinflammatory cytokine used to induce the reactive astrocyte phenotype								3.13 ± 0.69	24.22 ± 6.21	
TNFα								4.65 ± 2.29	49.04 ± 3.34	Nt5e mRNA abundance (fold-increase in respect to non-stimulated control) (Nt5e): 2.49 ± 0.33 fold-increase
